The values below come from ChEMBL document CHEMBL1124373, “Specific inhibition of benzodiazepine receptor binding by some N-(indol-3-ylglyoxylyl)amino acid derivatives: stereoselective interactions” (J Med Chem, 1989).

Assay [1] addresses GABA-A receptor; anion channel. Put plainly: Inhibitory concentration against [3H]flunitrazepam binding to benzodiazepine receptor from bovine cerebral cortex. It is filed as tissue-based. A digest of the protocol:
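Membranes from bovine cerebral cortex were homogenized in 0.32 M sucrose with protease inhibitors, osmotically shocked, and suspended in 50 mM Tris-HCl pH 7.4. Membrane (0.5 mg protein) was incubated with 0.9 nM [3H]flunitrazepam at 0 °C for 90 min, then filtered and counted. Nonspecific binding was defined with 10 µM diazepam. IC50 came from log-probit analysis of six to eight concentrations in triplicate; values are means ± SEM of four determinations.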

The target in assay [2] is T1, GABA-A receptor; anion channel (Bos taurus) (UniProt P10063+P08220+P20237+P08219+P10064+P22300). Put plainly: Percentage inhibition of [3H]flunitrazepam binding to benzodiazepine receptor from bovine cerebral cortex at a concentration of 250 uM. It counts as tissue-based.
The subject of assay [3] is Mus musculus. Put plainly: Antagonism of Diazepam anticonvulsant effect in mice treated with 60 mg/kg PTZ. It counts as functional.
Assay [4] relates to Mus musculus. Put plainly: Dose required to induce convulsions in mice treated with subcutaneous PTZ (40 mg/kg). It counts as functional. Particulars: sc. Summed up:
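Groups of 10 mice received graded ip doses (0.1 mL) suspended in 1% carboxymethylcellulose, or vehicle alone. A subconvulsant PTZ dose of 40 mg/kg followed 30 min later. ED50 is the dose inducing convulsions in 50% of mice.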

Assay [5] has as its target T1, GABA-A receptor; anion channel (Bos taurus). Kind of assay: Relative binding to GABA-A benzodiazepine receptor in the presence and absence of GABA (GABA shift). It is filed as protein-complex assay. Summed up:
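Exhaustively washed bovine cortical membranes were used. Binding inhibition used 0.9 nM [3H]flunitrazepam at 0 °C for 90 min in 50 mM Tris-HCl pH 7.4. IC50 was determined by log-probit analysis without and with 10 µM GABA. Ratio = IC50 without GABA / IC50 with GABA.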

As to `C[C@@H](NC(=O)C(=O)c1c[nH]c2ccccc12)C(=O)O`, the IC50 – broadly, the point on the concentration scale where inhibition reaches its midpoint – in assay [1] is 304 µM. Further, the inhibition (in general, how much of the control response was suppressed) in assay [2] is 32%.
Compound `O=C(N[C@@H](Cc1ccccc1)C(=O)O)C(=O)c1c[nH]c2ccc([N+](=O)[O-])cc12` showed an IC50 in assay [1] of 4 µM.
Same read-out and setting: then `C[C@H](NC(=O)C(=O)c1c[nH]c2ccc([N+](=O)[O-])cc12)C(=O)O`, with 3 µM; and `CCOC(=O)C(C)NC(=O)C(=O)c1c[nH]c2ccccc12` (configuration not stated), with 13 µM; and `CCOC(=O)[C@@H](Cc1ccccc1)NC(=O)C(=O)c1c[nH]c2ccc(Br)cc12`, with 220 µM.
Same read-out and setting: then `O=C(N[C@H](Cc1ccccc1)C(=O)O)C(=O)c1c[nH]c2ccc([N+](=O)[O-])cc12`, with 21 µM.
Consider `CCOC(=O)[C@H](C)NC(=O)C(=O)c1c[nH]c2ccc([N+](=O)[O-])cc12`, for which the ED50 (in general, the midpoint of the dose-response relation) in the assay with Mus musculus [3] came out at 100 mg/kg; in the assay on Mus musculus [4], 150 mg/kg. The compound further registered an IC50 in assay [1] of 0.07 µM. Besides, the Ratio in assay [5] turned out to be 0.67.
On to `COc1ccc2[nH]cc(C(=O)C(=O)N[C@H](Cc3ccccc3)C(=O)O)c2c1`, for which the inhibition in assay [2] worked out at 18%.
With `CCOC(=O)[C@H](Cc1ccccc1)NC(=O)C(=O)c1c[nH]c2ccc(OC)cc12`, the inhibition in assay [2] worked out at 77%.
The same measure, in the same setting: then `CCOC(=O)[C@H](Cc1ccccc1)NC(=O)C(=O)c1c[nH]c2ccccc12`, with 69%.
Same read-out and setting: next, `CCOC(=O)[C@@H](Cc1ccccc1)NC(=O)C(=O)c1c[nH]c2ccccc12`: 55%.
`CCOC(=O)[C@@H](C)NC(=O)C(=O)c1c[nH]c2ccc(Br)cc12` gave a half-maximal inhibitory concentration (IC50) in assay [1] of 52 µM. Moreover, the Ratio in assay [5] was 0.85.
`C[C@H](NC(=O)C(=O)c1c[nH]c2ccc(Cl)cc12)C(=O)O` yielded an IC50 in assay [1] of 5.01 µM.
For the compound `CCOC(=O)[C@@H](C)NC(=O)C(=O)c1c[nH]c2ccc(Cl)cc12`, the IC50 in assay [1] worked out at 25 µM. The Ratio in assay [5] stood at 0.92.
As for `CCOC(=O)C(Cc1ccccc1)NC(=O)C(=O)c1c[nH]c2ccc(Br)cc12` (configuration not stated), the IC50 in assay [1] amounted to 180 µM.
The same measure, in the same setting: then `O=C(N[C@@H](Cc1ccccc1)C(=O)O)C(=O)c1c[nH]c2ccc(Cl)cc12`, with 12 µM; and `COc1ccc2[nH]cc(C(=O)C(=O)N[C@@H](C)C(=O)O)c2c1`, with 22 µM; and `CC(NC(=O)C(=O)c1c[nH]c2ccc(Br)cc12)C(=O)O` (configuration not stated), with 40 µM.
The same measure, in the same setting: then `CC(NC(=O)C(=O)c1c[nH]c2ccccc12)C(=O)O` (configuration not stated), with 105 µM.
Compound `O=C(N[C@H](Cc1ccccc1)C(=O)O)C(=O)c1c[nH]c2ccc(Br)cc12` had an IC50 in assay [1] of 245 µM. Further, the inhibition in assay [2] stood at 51%.
For `O=C(N[C@H](Cc1ccccc1)C(=O)O)C(=O)c1c[nH]c2ccc(Cl)cc12`, the IC50 in assay [1] turned out to be 48 µM.
On the same count and under the same terms, then `O=C(NC(Cc1ccccc1)C(=O)O)C(=O)c1c[nH]c2ccc(Br)cc12` (configuration not stated), with 158 µM.
On to `CCOC(=O)[C@H](C)NC(=O)C(=O)c1c[nH]c2ccc(Br)cc12`, for which the figures for the ED50 in the assay on Mus musculus [3] and with Mus musculus [4] were 50 mg/kg and 40 mg/kg, respectively. This compound also displayed an IC50 in assay [1] of 0.18 µM. The Ratio in assay [5] turned out to be 0.78.
In assay [1], `CCOC(=O)[C@@H](C)NC(=O)C(=O)c1c[nH]c2ccc(OC)cc12` displayed an IC50 of 110 µM.
On the same count and under the same terms, next, `CCOC(=O)[C@H](C)NC(=O)C(=O)c1c[nH]c2ccccc12`: 7.5 µM.
With `COc1ccc2[nH]cc(C(=O)C(=O)N[C@@H](Cc3ccccc3)C(=O)O)c2c1`, in assay [2], the inhibition came out at 50%.
`CCOC(=O)[C@@H](C)NC(=O)C(=O)c1c[nH]c2ccc([N+](=O)[O-])cc12` showed an IC50 in assay [1] of 3 µM. Further, the Ratio in assay [5] was 0.79.
In assay [1], `C[C@H](NC(=O)C(=O)c1c[nH]c2ccccc12)C(=O)O` had an IC50 of 48 µM.
Still for that read-out and setting: then `CCOC(=O)[C@H](Cc1ccccc1)NC(=O)C(=O)c1c[nH]c2ccc(Cl)cc12`, with 30 µM.
As for `O=C(N[C@H](Cc1ccccc1)C(=O)O)C(=O)c1c[nH]c2ccccc12`, the inhibition in assay [2] worked out at 32%.
`O=C(N[C@@H](Cc1ccccc1)C(=O)O)C(=O)c1c[nH]c2ccc(Br)cc12`: the IC50 in assay [1] was 60 µM.
Compound `O=C(N[C@@H](Cc1ccccc1)C(=O)O)C(=O)c1c[nH]c2ccccc12` yielded an inhibition in assay [2] of 47%.
Turning to `CCOC(=O)[C@H](Cc1ccccc1)NC(=O)C(=O)c1c[nH]c2ccc(Br)cc12`, the IC50 in assay [1] stood at 55 µM.
Take `CCOC(=O)[C@@H](Cc1ccccc1)NC(=O)C(=O)c1c[nH]c2ccc(OC)cc12`: the inhibition in assay [2] turned out to be 30%.
`CCOC(=O)[C@H](C)NC(=O)C(=O)c1c[nH]c2ccc(OC)cc12` gave an IC50 in assay [1] of 0.9 µM.
For `COc1ccc2[nH]cc(C(=O)C(=O)N[C@H](C)C(=O)O)c2c1`, the IC50 in assay [1] stood at 170 µM.
Same read-out and setting: next, `CCOC(=O)[C@@H](Cc1ccccc1)NC(=O)C(=O)c1c[nH]c2ccc(Cl)cc12`: 45 µM.
The same measure, in the same setting: next, `C[C@H](NC(=O)C(=O)c1c[nH]c2ccc(Br)cc12)C(=O)O`: 7.1 µM.
For the compound `CCOC(=O)[C@H](C)NC(=O)C(=O)c1c[nH]c2ccc(Cl)cc12`, the IC50 in assay [1] came out at 0.15 µM. For the same compound, the Ratio in assay [5] came out at 0.9.
Regarding `CCOC(=O)[C@H](Cc1ccccc1)NC(=O)C(=O)c1c[nH]c2ccc([N+](=O)[O-])cc12`, the IC50 in assay [1] was 0.1 µM.
Same read-out and setting: then `CCOC(=O)[C@@H](Cc1ccccc1)NC(=O)C(=O)c1c[nH]c2ccc([N+](=O)[O-])cc12`, with 2.8 µM; and `CCOC(=O)[C@@H](C)NC(=O)C(=O)c1c[nH]c2ccccc12`, with 17 µM; and `C[C@@H](NC(=O)C(=O)c1c[nH]c2ccc(Cl)cc12)C(=O)O`, with 46 µM.
The same measure, in the same setting: next, `C[C@@H](NC(=O)C(=O)c1c[nH]c2ccc([N+](=O)[O-])cc12)C(=O)O`: 19 µM; `C[C@@H](NC(=O)C(=O)c1c[nH]c2ccc(Br)cc12)C(=O)O`: 80 µM.
